The results in this text go back to ChEMBL document CHEMBL1121505, “Retinoic acid analogues. Synthesis and potential as cancer chemopreventive agents” (J Med Chem, 1980).

Common to all, as to type: functional
A short description of test [1]: Inhibition of skin tumor promoter -induced mouse epidermal ornithine decarboxylase (ODC) activity on TPA-induced mouse epidermis at a dose of 17(nmol). The method, boiled down: (§1)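 Female CD-1 mice, 7–9 weeks, shaved dorsal skin 1–2 days before, no hair regrowth. Retinoid applied topically in 0.2 mL acetone 1 h before single topical TPA (10.5 μg, 17 nmol, in 0.2 mL acetone). Killed 5 h after TPA. Five mice per group, skins pooled. Epidermal 30000g supernatant in 50 mM sodium phosphate, 0.1 mM pyridoxal phosphate, 0.1 mM EDTA.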

The nature of test [2]: Inhibition of skin tumor promoter -induced mouse epidermal ornithine decarboxylase (ODC) activity on TPA-induced mouse epidermis at a dose of 1.7(nmol). The method, boiled down: as §1
Test [3] is described as follows: Inhibition of skin tumor promoter -induced mouse epidermal ornithine decarboxylase (ODC) activity on TPA-induced mouse epidermis at a dose of 170(nmol). The method, boiled down:
as §1

For `CC(=O)Oc1cccc(/C=C/C=C(C)/C=C/C2=C(C)CCCC2(C)C)c1`, the inhibition (usually how much of the control response was suppressed) stood at 46% in test [1], 3% in test [2] and 92% in test [3].
Taken in the same sequence, the figures for `CCC1=C(/C=C/C(C)=C/C=C/C(C)=C/C(=O)O)C(C)(C)CCC1` were 86%, 66% and 87%.
Taken in the same sequence, the figures for `COCCOCCOC(=O)/C=C(C)/C=C/C=C(C)/C=C/C1=C(C)CCCC1(C)C` were 92%, 70% and 97%.
As to `CC1=C(/C=C/C(C)=C/C=C/C(C)=C/c2nn[nH]n2)C(C)(C)CCC1`, the results for the inhibition in test [1], in test [2] and in test [3] were 13%, 3% and 2%, respectively.
For `CCOC(=O)/C=C(C)/C=C/C=C(C)/C=C/C1=CC2CCC1C2` (stereo unspecified) the same measures were 63%, 46% and 95%.
`CC1=C(/C=C/C(C)=C/C=C/C(C)=C/C(=O)O)C(C)(C)CCC1` came in with an inhibition in test [2] of 91%.
